Among the data in ChEMBL document CHEMBL1158565, “Antagonism of 4-substituted 1,4-dihydropyridine-3,5-dicarboxylates toward voltage-dependent L-type Ca2+ channels Ca V 1.3 and Ca V 1.2” (Bioorg Med Chem, 2010) are IC50 values, retold here.

For assay [1], the target named is Voltage-dependent L-type calcium channel subunit alpha-1D (Rattus norvegicus, UniProt P27732). Kind of assay: Antagonist activity at rat Cav1.3 expressed in HEK293 cells assessed as inhibition of voltage pulse-induced calcium current by FLIPR calcium 4 assay. The class given is functional, cell-based. Summed up: (§1)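 HEK293 lines stably expressing Cavβ3 and Cavα2δ-1 plus Cav1.2 α1C (rabbit) or Cav1.3 α1D (rat) were selected with zeocin/hygromycin. Calcium signals were read by FLIPR with Calcium 4 dye. IC50 came from 11-point dose-response curves. Signal percentage error (SD/mean) was 6.4% for Cav1.2 and 4.1% for Cav1.3 cells.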

The target of assay [2] is Voltage-dependent L-type calcium channel subunit alpha-1C (Oryctolagus cuniculus, UniProt P15381). As to the kind of experiment: Antagonist activity at rabbit Cav1.2 expressed in HEK293 cells assessed as inhibition of voltage pulse-induced calcium current by FLIPR calcium 4 assay. The class given is functional, cell-based. Summed up: as §1

Structures are written as SMILES.

The term IC50 denotes the concentration needed to halve the response being measured.

Chain of Voltage-dependent L-type calcium channel subunit alpha-1C (P15381 whole entry): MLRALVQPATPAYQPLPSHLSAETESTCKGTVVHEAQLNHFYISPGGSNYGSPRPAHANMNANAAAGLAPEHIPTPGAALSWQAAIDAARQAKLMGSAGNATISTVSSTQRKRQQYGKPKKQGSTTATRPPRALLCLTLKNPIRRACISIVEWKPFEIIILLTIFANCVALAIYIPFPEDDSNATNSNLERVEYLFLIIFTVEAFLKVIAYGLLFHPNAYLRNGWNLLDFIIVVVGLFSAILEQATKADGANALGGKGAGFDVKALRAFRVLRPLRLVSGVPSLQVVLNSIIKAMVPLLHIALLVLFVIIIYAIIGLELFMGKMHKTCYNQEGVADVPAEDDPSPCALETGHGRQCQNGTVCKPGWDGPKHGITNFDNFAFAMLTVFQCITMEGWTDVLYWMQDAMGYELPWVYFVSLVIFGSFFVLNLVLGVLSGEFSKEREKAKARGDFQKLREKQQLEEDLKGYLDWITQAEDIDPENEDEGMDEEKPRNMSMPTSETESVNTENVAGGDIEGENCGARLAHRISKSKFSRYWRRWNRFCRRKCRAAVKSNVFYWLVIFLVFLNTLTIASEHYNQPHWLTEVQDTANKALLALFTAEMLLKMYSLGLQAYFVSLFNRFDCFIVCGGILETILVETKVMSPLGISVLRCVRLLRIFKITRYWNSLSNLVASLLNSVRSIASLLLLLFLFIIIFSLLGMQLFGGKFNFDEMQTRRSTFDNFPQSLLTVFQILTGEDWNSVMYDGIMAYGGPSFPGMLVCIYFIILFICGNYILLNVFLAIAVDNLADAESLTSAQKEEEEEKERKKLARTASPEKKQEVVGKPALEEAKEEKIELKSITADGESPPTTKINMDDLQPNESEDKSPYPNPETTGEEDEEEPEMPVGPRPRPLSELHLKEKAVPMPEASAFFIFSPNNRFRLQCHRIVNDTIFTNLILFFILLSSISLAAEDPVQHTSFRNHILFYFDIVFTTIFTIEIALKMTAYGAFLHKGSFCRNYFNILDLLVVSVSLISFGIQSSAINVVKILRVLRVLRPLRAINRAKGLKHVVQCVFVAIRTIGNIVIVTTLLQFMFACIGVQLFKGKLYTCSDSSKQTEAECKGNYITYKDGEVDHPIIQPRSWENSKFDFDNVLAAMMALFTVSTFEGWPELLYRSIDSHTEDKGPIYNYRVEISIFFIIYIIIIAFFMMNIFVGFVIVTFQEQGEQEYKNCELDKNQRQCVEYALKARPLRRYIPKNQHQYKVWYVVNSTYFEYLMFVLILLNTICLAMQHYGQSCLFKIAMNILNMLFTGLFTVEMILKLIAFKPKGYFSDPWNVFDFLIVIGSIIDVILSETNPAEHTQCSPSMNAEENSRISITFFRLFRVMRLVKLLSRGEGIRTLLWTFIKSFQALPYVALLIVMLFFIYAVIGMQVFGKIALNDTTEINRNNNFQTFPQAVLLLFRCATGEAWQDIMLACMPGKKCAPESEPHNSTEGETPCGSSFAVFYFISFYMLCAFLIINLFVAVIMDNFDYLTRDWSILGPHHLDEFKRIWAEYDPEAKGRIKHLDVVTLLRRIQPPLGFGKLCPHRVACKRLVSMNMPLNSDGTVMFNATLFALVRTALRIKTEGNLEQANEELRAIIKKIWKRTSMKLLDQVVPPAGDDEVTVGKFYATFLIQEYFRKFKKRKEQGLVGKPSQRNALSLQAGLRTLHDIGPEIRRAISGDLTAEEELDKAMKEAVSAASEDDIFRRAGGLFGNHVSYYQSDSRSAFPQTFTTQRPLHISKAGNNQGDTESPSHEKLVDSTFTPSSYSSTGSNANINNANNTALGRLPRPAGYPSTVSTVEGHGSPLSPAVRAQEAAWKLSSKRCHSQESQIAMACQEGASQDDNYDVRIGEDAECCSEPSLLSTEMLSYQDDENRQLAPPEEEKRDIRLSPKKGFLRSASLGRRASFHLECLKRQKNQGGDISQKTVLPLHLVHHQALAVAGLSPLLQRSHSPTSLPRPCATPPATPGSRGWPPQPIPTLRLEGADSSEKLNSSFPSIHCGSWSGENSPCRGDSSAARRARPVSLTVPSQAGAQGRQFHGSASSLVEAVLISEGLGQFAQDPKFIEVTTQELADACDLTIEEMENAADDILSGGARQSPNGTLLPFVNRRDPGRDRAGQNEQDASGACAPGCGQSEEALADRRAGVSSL
Chain of Voltage-dependent L-type calcium channel subunit alpha-1D (P27732 whole entry): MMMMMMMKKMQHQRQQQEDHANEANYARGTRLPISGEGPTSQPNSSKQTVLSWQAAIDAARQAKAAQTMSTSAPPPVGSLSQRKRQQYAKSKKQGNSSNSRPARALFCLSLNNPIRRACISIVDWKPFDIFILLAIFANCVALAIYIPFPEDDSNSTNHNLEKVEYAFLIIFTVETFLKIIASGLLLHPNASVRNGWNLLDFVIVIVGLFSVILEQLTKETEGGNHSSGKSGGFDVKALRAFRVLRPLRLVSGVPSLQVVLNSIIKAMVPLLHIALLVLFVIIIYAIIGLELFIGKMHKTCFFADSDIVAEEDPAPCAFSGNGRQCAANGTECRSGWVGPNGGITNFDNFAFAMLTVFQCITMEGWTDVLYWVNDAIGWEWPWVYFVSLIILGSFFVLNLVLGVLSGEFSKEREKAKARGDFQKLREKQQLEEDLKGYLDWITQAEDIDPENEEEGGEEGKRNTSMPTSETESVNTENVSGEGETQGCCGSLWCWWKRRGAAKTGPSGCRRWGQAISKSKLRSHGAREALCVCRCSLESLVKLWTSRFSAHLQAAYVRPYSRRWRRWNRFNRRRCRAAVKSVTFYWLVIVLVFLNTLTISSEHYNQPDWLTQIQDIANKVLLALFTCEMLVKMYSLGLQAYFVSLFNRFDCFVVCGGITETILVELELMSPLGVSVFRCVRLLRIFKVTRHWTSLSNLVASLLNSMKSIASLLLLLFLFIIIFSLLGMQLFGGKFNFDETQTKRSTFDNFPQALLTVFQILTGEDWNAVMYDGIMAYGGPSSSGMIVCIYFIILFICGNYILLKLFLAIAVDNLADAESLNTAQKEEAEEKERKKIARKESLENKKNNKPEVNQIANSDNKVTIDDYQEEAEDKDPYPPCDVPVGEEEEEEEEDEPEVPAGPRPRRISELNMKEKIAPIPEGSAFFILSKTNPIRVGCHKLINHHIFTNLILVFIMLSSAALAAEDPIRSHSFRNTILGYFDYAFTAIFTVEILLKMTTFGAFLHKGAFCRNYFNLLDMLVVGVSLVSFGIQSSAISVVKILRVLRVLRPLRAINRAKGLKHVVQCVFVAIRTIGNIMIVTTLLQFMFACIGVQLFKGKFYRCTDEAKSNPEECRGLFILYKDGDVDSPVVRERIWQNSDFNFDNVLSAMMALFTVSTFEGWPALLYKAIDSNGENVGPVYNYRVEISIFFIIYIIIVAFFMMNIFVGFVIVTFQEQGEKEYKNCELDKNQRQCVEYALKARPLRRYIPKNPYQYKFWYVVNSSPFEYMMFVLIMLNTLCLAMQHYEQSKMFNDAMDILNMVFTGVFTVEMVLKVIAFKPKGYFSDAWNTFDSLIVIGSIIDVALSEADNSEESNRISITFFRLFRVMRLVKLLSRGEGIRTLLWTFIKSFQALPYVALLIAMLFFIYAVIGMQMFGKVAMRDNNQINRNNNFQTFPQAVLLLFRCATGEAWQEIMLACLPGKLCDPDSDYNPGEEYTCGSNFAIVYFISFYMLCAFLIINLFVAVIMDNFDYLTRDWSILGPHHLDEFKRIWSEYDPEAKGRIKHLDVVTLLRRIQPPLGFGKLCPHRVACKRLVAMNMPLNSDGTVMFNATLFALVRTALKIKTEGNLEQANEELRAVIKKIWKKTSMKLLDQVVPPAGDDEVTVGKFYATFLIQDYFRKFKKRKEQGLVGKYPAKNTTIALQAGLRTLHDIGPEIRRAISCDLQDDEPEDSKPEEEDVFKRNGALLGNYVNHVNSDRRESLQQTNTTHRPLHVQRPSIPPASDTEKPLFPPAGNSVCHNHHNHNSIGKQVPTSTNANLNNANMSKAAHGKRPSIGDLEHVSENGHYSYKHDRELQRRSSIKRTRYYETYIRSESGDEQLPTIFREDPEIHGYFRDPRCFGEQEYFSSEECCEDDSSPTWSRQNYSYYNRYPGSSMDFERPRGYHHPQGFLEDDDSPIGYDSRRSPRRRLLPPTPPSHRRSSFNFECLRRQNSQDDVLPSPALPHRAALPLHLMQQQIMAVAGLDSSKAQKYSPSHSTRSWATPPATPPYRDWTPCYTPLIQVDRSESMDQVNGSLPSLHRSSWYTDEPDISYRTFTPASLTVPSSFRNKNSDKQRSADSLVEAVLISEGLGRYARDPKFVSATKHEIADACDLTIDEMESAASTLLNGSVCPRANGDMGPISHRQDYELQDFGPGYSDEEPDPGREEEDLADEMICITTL

Take `CCOC(=O)C1=C(C)NC(C)=C(C(=O)OCCC#N)[C@H]1c1cccc([N+](=O)[O-])c1`: the figures for the IC50 in assay [1] and in assay [2] were 211 nM and 51 nM, respectively.
`COC(=O)C1=C(C)NC(C)=C(C(=O)OCC(F)(F)F)C1c1cccc([N+](=O)[O-])c1` (stereo unspecified): the IC50 came out at 21 nM in assay [1] and 16 nM in assay [2].
Consider `COC(=O)C1=C(C)NC(C)=C(C(=O)OCCOCc2ccccc2)C1c1cccc([N+](=O)[O-])c1` (stereo unspecified), for which the figures for the IC50 in assay [1] and in assay [2] were 12 nM and 9 nM, respectively.
On to `CCOC(=O)C1=C(C)NC(CN2CCN(c3ccccc3)CC2)=C(C(=O)OCC)C1c1cccc([N+](=O)[O-])c1` (stereo unspecified), for which the IC50 in assay [1] stood at 610 nM; in assay [2], 630 nM.
The like results for `COC(=O)C1=C(C)NC(C)=C(C(=O)OCc2ccc3c(c2)OCO3)C1c1cccc([N+](=O)[O-])c1` (stereo unspecified) were, in that order, 22 nM and 13 nM.
In the case of `CCOC(=O)C1=C(C)NC2=C(C(=O)OC2)C1c1cccc([N+](=O)[O-])c1` (stereo unspecified), the IC50 in assay [1] and in assay [2] was greater than 4000 nM each time.
For `COC(=O)C1=C(C)NC(C)=C(C(=O)OCC23CC4CC(C)(CC(C)(C4)C2)C3)C1c1cccc([N+](=O)[O-])c1` (stereo unspecified), the figures for the IC50 in assay [1] and in assay [2] were 5070 nM and 685 nM, respectively.
The matching figures for `COC(=O)C1=C(C)NC(C)=C(C(=O)OCCC(C)c2ccccc2)C1c1cccc([N+](=O)[O-])c1` (stereo unspecified): 11 nM and 6 nM.
For `COC(=O)C1=C(C)NC(C)=C(C(=O)OCCC(c2ccccc2)c2ccccc2)C1c1cccc([N+](=O)[O-])c1` (stereo unspecified), the concentration for half-maximal inhibition (IC50) is 270 nM in assay [1] and 100 nM in assay [2].
For `CCOC(=O)C1=C(C)NC(CCl)=C(C(=O)OCC)C1c1cccc([N+](=O)[O-])c1` (stereo unspecified), the figures for the IC50 in assay [1] and in assay [2] were 53 nM and 10 nM, respectively.
As for `COC(=O)C1=C(C)NC(C)=C(C(=O)O)C1c1cccc([N+](=O)[O-])c1` (stereo unspecified), the IC50 came out at 930 nM in assay [1] and 900 nM in assay [2].
Consider `COC(=O)C1=C(C)NC(C)=C(C(=O)OCCNC(=O)C(F)(F)F)C1c1cccc([N+](=O)[O-])c1` (stereo unspecified), for which the IC50 in assay [1] was 550 nM; in assay [2], 410 nM.
The matching figures for `C#CCCOC(=O)C1=C(C)NC(C)=C(C(=O)OC)C1c1cccc([N+](=O)[O-])c1` (stereo unspecified): 35 nM and 31 nM.
`COC(=O)C1=C(C)NC(C)=C(C(=O)OCCC#N)C1c1cccc([N+](=O)[O-])c1` (stereo unspecified): the IC50 in assay [1] came out at 78 nM; in assay [2], 26 nM.
In the case of `COC(=O)C1=C(C)NC(C)=C(C(=O)OCCCCc2ccccc2)C1c1cccc([N+](=O)[O-])c1` (stereo unspecified), the results for the IC50 in assay [1] and in assay [2] were 38 nM and 10 nM, respectively.
In the case of `COC(=O)C1=C(C)NC(C)=C(C(=O)OCc2ccccc2)C1c1cccc([N+](=O)[O-])c1` (stereo unspecified), the values for the 50% inhibitory concentration (IC50) in assay [1] and in assay [2] were 15 nM and 25 nM, respectively.
For `CCOC(=O)C1=C(C)NC(C)=C(C(=O)OCCC#N)[C@@H]1c1cccc([N+](=O)[O-])c1`, the IC50 in assay [1] was 137 nM; in assay [2], 50 nM.
The like results for `COC(=O)C1=C(C)NC(C)=C(C(=O)OCc2ccc(OC)c(OC)c2)C1c1cccc([N+](=O)[O-])c1` (stereo unspecified) were, in that order, 117 nM and 112 nM.
Consider `C=CCOC(=O)C1=C(C)NC(C)=C(C(=O)OC)C1c1ccccc1[N+](=O)[O-]` (stereo unspecified), for which the concentration for half-maximal inhibition (IC50) came out at 10 nM in assay [1] and 8 nM in assay [2].
For the compound `CCOC(=O)C1=C(C)NC(C=CC(=O)OC)=C(C(=O)OCC)C1c1cccc([N+](=O)[O-])c1` (mixture of isomers), the IC50 stood at 213 nM in assay [1] and 313 nM in assay [2].
With `COC(=O)C1=C(C)NC(C)=C(C(=O)OCCc2ccc(Cl)cc2)C1c1cccc([N+](=O)[O-])c1` (stereo unspecified), the IC50 in assay [1] stood at 39 nM; in assay [2], 8 nM.
As to `COC(=O)C1=C(C)NC(C)=C(C(=O)OCc2cccs2)C1c1cccc([N+](=O)[O-])c1` (stereo unspecified), the IC50 turned out to be 23 nM in assay [1] and 31 nM in assay [2].
As for `COC(=O)C1=C(C)NC(C)=C(C(=O)OCC(C)[N+](=O)[O-])C1c1cccc([N+](=O)[O-])c1` (stereo unspecified), the IC50 in assay [1] came to 111 nM; in assay [2], 108 nM.
